Laboratory results: paper PMC6785838 (Journal of peptide science : an official publication of the …, 2019)

Key:
[1] = cited from earlier work
[2] = Stability test of Sec-containing peptides in oxygenated buffer; type: physicochemical; conditions: for β-syn elimination: dehydroalanine-containing peptide (species D) by MS: 96 h in oxygenated KP buffer pH 8.0, 25 °C, positive ESI-MS, linear ion trap; for Deselenization seen as red selenium precipitate / color change: peptide 1 mM in oxygenated KP buffer pH 8.0, 96 h, visual inspection
Outline: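 Test peptides incubated in oxygenated KP buffer, pH 8.0, at 25 °C. Aliquots taken at 24, 48 and 96 h and centrifuged to pellet precipitated selenium. For MS, samples from time zero and 96 h were infused through a guard column at 10 μL/min into 100 μL/min 50/50 water/acetonitrile with 0.1% formic acid, using positive ESI and a linear ion trap scan over m/z 200–1800. Tubes with 1 mM peptide were photographed.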

| Compound | Water solubility [1] | β-syn elimination: dehydroalanine-containing peptide (species D) by MS [2] | Deselenization seen as red selenium precipitate / color change [2] |
| --- | --- | --- | --- |
| O=c1c2ccccc2[se]n1-c1ccccc1 [ebselen, 2-phenyl-1,2-benzisoselenazol-3(2H)-one] | not water soluble |  |  |
| H-(αMe)Sec-Gly-Thr-Thr-Val-Arg-Asp-Tyr-Thr-Gln-OH [peptide 11] |  | absent | no color change was observed |
| H-Sec-Gly-Thr-Thr-Val-Arg-Asp-Tyr-Thr-Gln-OH [peptide 12] |  | β-syn elimination occurred | red precipitate clearly forms |
